Measured values as given in ChEMBL document CHEMBL1156194, “Discovery of a new series of Aurora inhibitors through truncation of GSK1070916” (Bioorg Med Chem Lett, 2010).
Activity calls are given as the source filed them. No cut-off for these calls is given here.

How the values were obtained:
Aurora kinase B = Aurora kinase B (Homo sapiens, UniProt Q96GD4); assay: Inhibition of aurora B assessed as inhibition of histone H3 phosphorylation by ELISA based cellular mechanistic assay
How it was run: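 Cellular mechanistic assay: ELISA measuring intracellular Aurora B activity through phosphorylation of histone H3, an Aurora B-specific substrate. IC50 values are averages of at least two experiments.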

[1] = biological target: T1, Aurora kinase A/Targeting protein for Xklp2 (Homo sapiens, UniProt O14965); assay: Inhibition of human recombinant aurora A/TPX2 complex after 120 mins by IMAP fluorescence polarization assay; type: protein-complex assay
T1 sequence (O14965 whole entry): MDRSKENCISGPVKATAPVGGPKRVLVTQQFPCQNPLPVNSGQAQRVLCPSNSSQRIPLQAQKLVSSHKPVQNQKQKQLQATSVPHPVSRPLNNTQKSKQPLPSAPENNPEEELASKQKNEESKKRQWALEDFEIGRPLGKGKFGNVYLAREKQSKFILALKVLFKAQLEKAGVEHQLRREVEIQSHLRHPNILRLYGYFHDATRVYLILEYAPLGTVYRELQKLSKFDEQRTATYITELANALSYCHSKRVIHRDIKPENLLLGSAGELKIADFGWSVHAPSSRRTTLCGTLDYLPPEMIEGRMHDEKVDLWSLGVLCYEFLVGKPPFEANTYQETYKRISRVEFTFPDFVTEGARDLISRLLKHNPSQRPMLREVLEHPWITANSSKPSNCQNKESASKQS
T1 sequence (Q9ULW0 whole entry): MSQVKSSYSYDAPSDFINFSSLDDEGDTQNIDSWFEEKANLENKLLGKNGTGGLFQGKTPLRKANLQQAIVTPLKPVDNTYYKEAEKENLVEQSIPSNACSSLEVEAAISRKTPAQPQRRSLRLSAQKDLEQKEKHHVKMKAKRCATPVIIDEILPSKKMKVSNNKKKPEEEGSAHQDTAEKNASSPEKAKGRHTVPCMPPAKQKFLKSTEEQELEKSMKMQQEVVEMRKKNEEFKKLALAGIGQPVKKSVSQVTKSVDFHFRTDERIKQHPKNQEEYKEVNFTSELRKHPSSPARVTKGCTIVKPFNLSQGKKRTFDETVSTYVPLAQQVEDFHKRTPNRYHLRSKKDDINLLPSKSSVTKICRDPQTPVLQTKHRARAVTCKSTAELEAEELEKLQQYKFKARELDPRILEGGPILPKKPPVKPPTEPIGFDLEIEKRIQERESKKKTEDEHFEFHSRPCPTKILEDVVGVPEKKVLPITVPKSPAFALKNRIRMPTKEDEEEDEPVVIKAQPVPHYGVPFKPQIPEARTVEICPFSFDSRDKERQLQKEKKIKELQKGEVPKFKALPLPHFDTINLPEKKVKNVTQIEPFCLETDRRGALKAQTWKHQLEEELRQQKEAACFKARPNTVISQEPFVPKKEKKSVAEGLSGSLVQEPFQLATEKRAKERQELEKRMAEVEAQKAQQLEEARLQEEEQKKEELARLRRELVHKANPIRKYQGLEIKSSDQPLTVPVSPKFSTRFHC

[2] = biological target: Aurora kinase B/Inner centromere protein (Homo sapiens, UniProt Q96GD4); assay: Inhibition of human recombinant aurora B/INCENP complex after 120 mins by IMAP fluorescence polarization assay; type: protein-complex assay
A549 [3] = assay: Cytotoxicity against human A549 cells in presence of 10% human serum; type: functional, cell-based
How it was run: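 A549 cell proliferation assay run in 10% human serum. EC50 values are averages of at least two experiments, in nM.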

A549 [4] = assay: Cell cycle arrest in human A549 cells assessed as 4N DNA accumulation at 5 times EC50 after 48 hrs by FACS analysis relative to control; type: functional
How it was run: (§1)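 A549 lung tumour cells treated at 5× the compound's EC50 from the cell proliferation assay, alongside a DMSO control. Cell cycle profile read after 48 h by FACS. Values are the percentage of cells with sub-2N, 2N, 2N to 4N, 4N and >4N DNA content.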

A549 [5] = assay: Cell cycle arrest in human A549 cells assessed as sub-2N DNA accumulation at 5 times EC50 after 48 hrs by FACS analysis relative to control; type: functional; how it was run: as §1
A549 [6] = assay: Cell cycle arrest in human A549 cells assessed as greater than 4N DNA accumulation at 5 times EC50 after 48 hrs by FACS analysis relative to control; type: functional; how it was run: as §1
A549 [7] = assay: Cell cycle arrest in human A549 cells assessed as multipolar spindle accumulation at 37 nM after 24 hrs by immunofluorescent staining microscopy; type: functional, cell-based
How it was run: (§2)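 A549 tumour cells treated at 12, 37 or 110 nM for 24 h. Cells stained with α-tubulin antibody for mitotic spindles, pericentrin antibodies for centrosomes, and […] for DNA. Mitotic phenotype scored by immunofluorescence.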

A549 [8] = assay: Cell cycle arrest in human A549 cells assessed as multipolar spindle accumulation at 12 nM after 24 hrs by immunofluorescent staining microscopy; type: functional, cell-based; how it was run: as §2
A549 [9] = assay: Cell cycle arrest in human A549 cells assessed as 2N DNA accumulation at 5 times EC50 after 48 hrs by FACS analysis relative to control; type: functional; how it was run: as §1
A549 [10] = assay: Cell cycle arrest in human A549 cells assessed as 2N to 4N DNA accumulation at 5 times EC50 after 48 hrs by FACS analysis relative to control relative to control; type: functional; how it was run: as §1
A549 [11] = assay: Cell cycle arrest in human A549 cells assessed as malformed bipolar and monopolar spindle mixture accumulation at 110 nM after 24 hrs by immunofluorescent staining microscopy; type: functional, cell-based; how it was run: as §2
[12] = Oral bioavailability in rat; type: ADME, organism-based; settings: in vivo
Rattus norvegicus = assay: Dose normalized AUC in po dosed rat; type: ADME, organism-based; settings: in vivo
[13] = Blood clearance in po dosed rat; type: ADME, organism-based; settings: whole blood

Sequence of Aurora kinase B (Q96GD4 whole entry): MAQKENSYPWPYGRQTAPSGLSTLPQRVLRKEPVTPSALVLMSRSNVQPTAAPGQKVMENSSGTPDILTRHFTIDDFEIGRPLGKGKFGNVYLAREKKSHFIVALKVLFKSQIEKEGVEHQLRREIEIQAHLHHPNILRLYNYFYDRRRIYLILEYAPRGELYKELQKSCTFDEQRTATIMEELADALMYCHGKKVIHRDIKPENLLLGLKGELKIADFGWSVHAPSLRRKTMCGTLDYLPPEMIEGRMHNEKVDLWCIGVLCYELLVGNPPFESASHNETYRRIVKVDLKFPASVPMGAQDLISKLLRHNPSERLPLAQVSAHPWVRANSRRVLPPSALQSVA
Sequence of Aurora kinase B/Inner centromere protein (Q96GD4 whole entry): as above
Sequence of Aurora kinase B/Inner centromere protein (Q9NQS7 whole entry, further chain): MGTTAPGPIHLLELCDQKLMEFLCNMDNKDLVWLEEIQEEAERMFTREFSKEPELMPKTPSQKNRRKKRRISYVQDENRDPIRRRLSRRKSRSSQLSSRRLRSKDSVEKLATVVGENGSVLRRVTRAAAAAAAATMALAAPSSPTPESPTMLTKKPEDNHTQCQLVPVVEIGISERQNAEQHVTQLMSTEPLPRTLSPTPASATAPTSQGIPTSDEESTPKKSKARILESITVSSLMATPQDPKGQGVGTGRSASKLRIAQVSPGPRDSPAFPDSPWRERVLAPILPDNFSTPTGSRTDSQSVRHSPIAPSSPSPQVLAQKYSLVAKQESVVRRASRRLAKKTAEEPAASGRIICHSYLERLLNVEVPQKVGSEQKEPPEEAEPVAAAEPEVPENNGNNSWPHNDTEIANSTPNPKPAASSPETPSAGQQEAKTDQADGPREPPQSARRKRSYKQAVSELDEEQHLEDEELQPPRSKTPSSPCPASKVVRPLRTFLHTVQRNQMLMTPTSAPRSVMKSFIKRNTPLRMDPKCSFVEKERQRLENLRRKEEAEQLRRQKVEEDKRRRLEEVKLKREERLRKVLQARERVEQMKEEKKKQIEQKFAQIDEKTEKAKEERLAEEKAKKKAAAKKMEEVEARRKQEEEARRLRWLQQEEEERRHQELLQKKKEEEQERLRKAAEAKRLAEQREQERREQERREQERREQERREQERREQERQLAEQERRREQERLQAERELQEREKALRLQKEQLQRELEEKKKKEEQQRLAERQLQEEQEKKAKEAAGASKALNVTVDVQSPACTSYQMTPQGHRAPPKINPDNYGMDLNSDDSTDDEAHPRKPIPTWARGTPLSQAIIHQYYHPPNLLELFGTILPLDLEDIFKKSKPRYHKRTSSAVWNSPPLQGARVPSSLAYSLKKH

Row | Structure (SMILES) | IC50 (Aurora kinase B) | IC50 [1] | IC50 ([2]; read-out: IC50) | EC50 (A549 [3]) | Activity (A549 [4]) | Activity (A549 [5]) | Activity (A549 [6]) | Activity (A549 [7]) | Activity (A549 [8]) | Activity (A549 [9]) | Activity (A549 [10]) | Activity (A549 [11]) | IC50 ([2]; read-out: pIC50 (converted)) | bioavailability [12] | AUC (Rattus norvegicus) | CL/F [13]
1 | c1cc(-c2cn[nH]c2)c2cc[nH]c2n1 | 13400 nM | 584 nM | 782 nM | 2570 nM | – | – | – | – | – | – | – | – | – | – | – | –
2 | CN(C)Cc1ccc(-c2cc3c(-c4cnn(C)c4)c(Cl)cnc3[nH]2)cc1 | 9 nM | 7.9 nM | 0.61 nM | 13 nM | 40% | 27% | 15% | Active | Active | 14% | 5% | – | – | – | – | –
3 | CN(C)Cc1cccc(-c2cc3c(-c4cnn(C)c4)c(Cl)cnc3[nH]2)c1 | 67 nM | 6.2 nM | 0.51 nM | 21 nM | 26% | 34% | 30% | Active | – | 6% | 4% | Active | – | – | – | –
4 | CN(C)Cc1cccc(-c2cc3c(-c4cnn(C)c4)ccnc3[nH]2)c1 | 104 nM | 128 nM | 5.7 nM | 134 nM | 43% | 36% | 3% | – | – | 13% | 4% | – | – | – | – | –
5 | Cn1cc(-c2ccnc3[nH]ccc23)cn1 | 6160 nM | 982 nM | 802 nM | 11700 nM | – | – | – | – | – | – | – | – | – | – | – | –
6 | CCn1cc(-c2ccnc3[nH]ccc23)c(-c2ccc(NC(=O)N(C)C)cc2)n1 | – | > 10000 nM | 26 nM | 1530 nM | – | – | – | – | – | – | – | – | – | – | – | –
7 | CCn1cc(-c2ccnc3[nH]ccc23)c(-c2ccc(NC(=O)Nc3ccccc3)cc2)n1 | – | – | – | – | – | – | – | – | – | – | – | – | 2 nM | – | – | –
8 | CN(C)Cc1ccc(-c2cc3c(-c4cnn(C)c4)ccnc3[nH]2)cc1 | 169 nM | 76 nM | 5.9 nM | 24 nM | 29% | 30% | 2% | – | – | 32% | 7% | – | – | 72% | 139 ng·h/mL/mg/kg | 86 mL/min/kg
9 | CCn1cc(-c2ccnc3[nH]c(-c4cccc(CN(C)C)c4)cc23)c(-c2ccc(NC(=O)N(C)C)cc2)n1 [GSK-1070916] | 32 nM | – | 3.2 nM | 7 nM | 23% | 21% | 47% | – | – | 6% | 3% | – | – | – | – | –
